Test results published in ChEMBL document CHEMBL2151006 (Eur J Med Chem, 2012).

Tests used:
Homo sapiens = species: Homo sapiens; assay: Selectivity index, ratio of Ki for human recombinant CB1 receptor to Ki for human recombinant CB2 receptor
Cannabinoid receptor 2 [1] = biological target: T1, Cannabinoid receptor 2 (Homo sapiens, UniProt P34972); assay: Displacement of [3H]CP55940 from human recombinant CB2 receptor transfected in HEK cell membranes; set-up: species or system HEK293
Cannabinoid receptor 1 [2] = biological target: T2, Cannabinoid receptor 1 (Homo sapiens, UniProt P21554); assay: biochemical; format: cell-based, HEK293
[3] = Intrinsic clearance in rat liver microsomes; format: ADME, Microsome; conditions: read-out: CLH
[4] = Intrinsic clearance in human liver microsomes; format: ADME, Microsome; conditions: read-out: CLH
CYP3A4 = CYP3A4 (Homo sapiens, UniProt P08684); assay: Metabolic stability assessed as human recombinant CYP3A4-mediated drug metabolism by measuring compound remaining after 1 hr; format: ADME; conditions: read-out: Drug metabolism
Procedure, shortened: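 Recombinant hCYP3A4 at 20 pmol/mL in 100 mM phosphate pH 7.4 with 1 mM EDTA, […]. Incubation was 1 h at 37 °C with or without NADPH regenerating system, then stopped with cold acetonitrile. Percent remaining is the MS peak area with NADPH over that without, ×100.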

MDR1 [5] = assay: Efflux ratio of permeability from basolateral to apical side over apical to basolateral side in human MDR1 transfected MDCK2 cells at 10 uM after 2 hrs; format: ADME, cell-based, Canis lupus familiaris, MDCK-II; conditions: dog, MDCK-MDR1
Cannabinoid receptor 1 [6] = biological target: T2, Cannabinoid receptor 1; assay: Agonist activity at human CB1 receptor transfected in CHO cell membranes by [35S]GTPgammaS binding assay; format: functional
[7] = Metabolic stability in rat plasma assessed as compound remaining measured at 3 hrs; format: ADME, cell-free; conditions: read-out: Stability
Procedure, shortened: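 Fresh rat plasma was spiked with compound and incubated at 37 °C with gentle agitation, in duplicate. Samples were taken at 0, 30 min and 3 h and proteins precipitated with acetonitrile. LC-ESI+-MS/MS in MRM mode; percent remaining is peak area relative to time 0.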

MDR1 [8] = assay: Apparent permeability across apical to basolateral side in human MDR1 transfected MDCK2 cells at 10 uM after 2 hrs; format: ADME, cell-based, Canis lupus familiaris, MDCK-II; conditions: dog, MDCK-MDR1
Cannabinoid receptor 1 [9] = biological target: T2, Cannabinoid receptor 1; assay: Agonist activity at human CB1 receptor transfected in CHO cell membranes at 0.001 to 30 uM by [35S]GTPgammaS binding assay relative to CP55940; format: functional
Cannabinoid receptor 2 [10] = biological target: T1, Cannabinoid receptor 2; conditions: CHO, 0.001 to 10 uM
Cannabinoid receptor 2 [11] = biological target: T1, Cannabinoid receptor 2; assay: Agonist activity at human CB2 receptor transfected in CHO cell membranes by [35S]GTPgammaS binding assay; format: functional

T2 sequence (P21554 whole entry): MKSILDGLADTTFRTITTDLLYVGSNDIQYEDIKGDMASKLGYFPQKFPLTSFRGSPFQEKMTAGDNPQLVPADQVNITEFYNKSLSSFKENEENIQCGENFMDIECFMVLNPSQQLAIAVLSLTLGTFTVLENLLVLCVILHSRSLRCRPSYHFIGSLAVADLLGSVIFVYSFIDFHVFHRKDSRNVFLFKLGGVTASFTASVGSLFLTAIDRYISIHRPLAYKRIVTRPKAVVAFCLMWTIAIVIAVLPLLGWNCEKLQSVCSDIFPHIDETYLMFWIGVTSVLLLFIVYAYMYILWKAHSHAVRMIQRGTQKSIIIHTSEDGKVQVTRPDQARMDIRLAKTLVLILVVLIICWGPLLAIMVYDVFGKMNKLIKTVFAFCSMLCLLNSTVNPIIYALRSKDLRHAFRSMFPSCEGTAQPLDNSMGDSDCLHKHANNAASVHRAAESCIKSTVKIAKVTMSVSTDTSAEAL
T1 sequence (P34972 whole entry): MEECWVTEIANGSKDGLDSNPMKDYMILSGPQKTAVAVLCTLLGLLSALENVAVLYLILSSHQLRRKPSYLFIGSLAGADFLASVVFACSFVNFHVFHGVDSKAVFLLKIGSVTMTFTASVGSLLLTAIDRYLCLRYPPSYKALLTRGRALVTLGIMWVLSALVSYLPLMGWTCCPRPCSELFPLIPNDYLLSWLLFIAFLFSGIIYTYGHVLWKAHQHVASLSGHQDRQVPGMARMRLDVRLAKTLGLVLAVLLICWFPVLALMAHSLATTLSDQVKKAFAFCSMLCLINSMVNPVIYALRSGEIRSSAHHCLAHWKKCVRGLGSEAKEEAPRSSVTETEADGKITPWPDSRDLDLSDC
Sequence of CYP3A4 (P08684 whole entry): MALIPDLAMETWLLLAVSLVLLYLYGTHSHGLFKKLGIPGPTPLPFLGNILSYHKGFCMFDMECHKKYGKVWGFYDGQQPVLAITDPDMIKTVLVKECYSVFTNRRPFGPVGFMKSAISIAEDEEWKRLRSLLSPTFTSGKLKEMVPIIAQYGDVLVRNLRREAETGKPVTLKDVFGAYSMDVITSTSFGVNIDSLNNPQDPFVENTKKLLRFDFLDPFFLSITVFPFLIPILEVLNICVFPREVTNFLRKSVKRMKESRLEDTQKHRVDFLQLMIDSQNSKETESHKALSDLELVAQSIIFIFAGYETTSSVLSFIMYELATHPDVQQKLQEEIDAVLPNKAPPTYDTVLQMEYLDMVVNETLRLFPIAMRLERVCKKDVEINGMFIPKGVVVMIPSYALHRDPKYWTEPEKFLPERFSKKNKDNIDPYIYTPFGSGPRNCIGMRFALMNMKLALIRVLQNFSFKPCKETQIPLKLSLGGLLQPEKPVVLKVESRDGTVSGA

Compound	Ratio Ki (Homo sapiens)	Ki (Cannabinoid receptor 2 [1]) [nM]	Ki (Cannabinoid receptor 1 [2]) [nM]	other results
CCCCCn1cc(C(=O)NCc2ccc(Cl)c(Cl)c2)c(=O)c2ccc(-c3ccccc3)cc21	< 0.04	> 10000	390	–
CCCCCn1cc(C(=O)NC23CC4CC(CC(C4)C2)C3)c(=O)c2ccc(F)cc21	38	–	–	–
CC1(C)C2CC[C@](C)(C2)[C@@H]1NC(=O)c1c[nH]c2cc(F)ccc2c1=O	> 10	–	–	–
CCCn1cc(C(=O)N[C@@H]2C(C)(C)C3CC[C@]2(C)C3)c(=O)c2ccc(F)cc21	57	2.9	193	–
CN(C)CCn1cc(C(=O)N[C@@H]2C(C)(C)C3CC[C@]2(C)C3)c(=O)c2ccc(Sc3ccccc3)cc21	23	1.3	28.8	–
CCCCn1cc(C(=O)N[C@@H]2C(C)(C)C3CC[C@]2(C)C3)c(=O)c2ccc(F)cc21	17	0.8	14.4	–
CC1(C)C2CC[C@](C)(C2)[C@@H]1NC(=O)c1cn(CCCCSc2ccccc2)c2cc(Sc3ccccc3)ccc2c1=O	> 1540	6.5	> 10000	–
CC1(C)C2CC[C@](C)(C2)[C@@H]1NC(=O)c1cn(CCCCO)c2cc(Sc3ccccc3)ccc2c1=O	15	2.5	38.6	–
CCCCCn1cc(C(=O)NOCc2ccccc2)c(=O)c2ccc(Sc3ccccc3)cc21	0.7	19.3	12.9	–
Cn1cc(C(=O)N[C@@H]2C(C)(C)C3CC[C@]2(C)C3)c(=O)c2ccc(F)cc21	> 106	93.9	> 10000	–
CCCCCn1cc(C(=O)N[C@@H]2C(C)(C)C3CC[C@]2(C)C3)c(=O)c2ccc(Sc3ccccc3)cc21	27.2	0.09	2.45	–
Cc1cccc(Cn2cc(C(=O)N[C@@H]3C(C)(C)C4CC[C@]3(C)C4)c(=O)c3ccc(Sc4ccccc4)cc32)c1	5	139	669	–
CCCCCn1cc(C(=O)NN(C)C)c(=O)c2ccc(Sc3ccccc3)cc21	1.1	77.5	86.6	–
CCn1cc(C(=O)N[C@@H]2C(C)(C)C3CC[C@]2(C)C3)c(=O)c2ccc(Sc3ccccc3)cc21	42	4.4	181	–
COCCn1cc(C(=O)N[C@@H]2C(C)(C)C3CC[C@]2(C)C3)c(=O)c2ccc(F)cc21	54	5.5	297	–
CC1(C)C2CC[C@](C)(C2)[C@@H]1NC(=O)c1cn(CCCCO)c2cc(F)ccc2c1=O	26	15.2	398	–
CCCCCn1cc(C(=O)NC(CC)CO)c(=O)c2ccc(Sc3ccccc3)cc21 (centres undefined)	2.9	19.9	58.2	–
CCCCCn1cc(C(=O)NCCN2CCOCC2)c(=O)c2ccc(Sc3ccccc3)cc21	0.5	119	63.2	–
CCCn1cc(C(=O)N[C@@H]2C(C)(C)C3CC[C@]2(C)C3)c(=O)c2ccc(Sc3ccccc3)cc21	31	0.4	11	–

Compound	Ratio Ki (Homo sapiens)	Ki (Cannabinoid receptor 2 [1]) [nM]	Ki (Cannabinoid receptor 1 [2]) [nM]	other results
CN(C)CCn1cc(C(=O)N[C@@H]2C(C)(C)C3CC[C@]2(C)C3)c(=O)c2ccc(F)cc21	–	7.9	–	–
COCCn1cc(C(=O)N[C@@H]2C(C)(C)C3CC[C@]2(C)C3)c(=O)c2ccc(Sc3ccccc3)cc21	22	1.1	23.8	–
CCCCCn1cc(C(=O)NC23CC4CC(CC(C4)C2)C3)c(=O)c2ccc(Sc3ccccc3)cc21	3.3	–	–	–
CCCCCn1cc(C(=O)NC(C)C)c(=O)c2ccc(Sc3ccccc3)cc21	1.4	14.8	20.9	–
CCCCCn1cc(C(=O)N[C@@H]2C(C)(C)C3CC[C@]2(C)C3)c(=O)c2ccc(F)cc21	17	0.3	4	–
CC1(C)C2CC[C@](C)(C2)[C@@H]1NC(=O)c1cnc2cc(F)ccc2c1O	–	957	> 10000	–
CCCCCn1cc(C(=O)NN2CCCCC2)c(=O)c2ccc(Sc3ccccc3)cc21	2.2	13.3	28.9	–
CCCCCn1cc(C(=O)NC2CN3CCC2CC3)c(=O)c2ccc(Sc3ccccc3)cc21 (centres undefined)	1.7	89.1	151	–
C=Cn1cc(C(=O)N[C@@H]2C(C)(C)C3CC[C@]2(C)C3)c(=O)c2ccc(F)cc21	235	15.2	3570	–
CCCCCn1cc(C(=O)NCc2ccc(Cl)c(Cl)c2)c(=O)c2ccc(Br)cc21	5	130	660	–
CCCCCn1cc(C(=O)NCc2ccc(Cl)c(Cl)c2)c(=O)c2ccc(Sc3ccccc3)cc21	< 0.04	> 10000	420	microsomal CLint [3]: > 700 µL/min/mg; microsomal CLint [4]: > 700 µL/min/mg; remaining at 1 h (CYP3A4): 25%; efflux ratio at 2 h, 10 µM (MDR1 [5]): 0.4; EC50 (Cannabinoid receptor 1 [6]): 791 nM; remaining at 3 h [7]: 100%; Papp A→B at 2 h, 10 µM (MDR1 [8]): 0.14 ×10⁻⁶ cm/s; Emax (Cannabinoid receptor 1 [9]): 55.8%
Cc1cccc(Cn2cc(C(=O)N[C@@H]3C(C)(C)C4CC[C@]3(C)C4)c(=O)c3ccc(F)cc32)c1	> 317	31.5	> 10000	–
CCn1cc(C(=O)N[C@@H]2C(C)(C)C3CC[C@]2(C)C3)c(=O)c2ccc(F)cc21	131	7.3	960	microsomal CLint [3]: > 700 µL/min/mg; Emax (Cannabinoid receptor 2 [10]): 45%; microsomal CLint [4]: > 700 µL/min/mg; remaining at 1 h (CYP3A4): 1%; EC50 (Cannabinoid receptor 2 [11]): 17.2 nM; efflux ratio at 2 h, 10 µM (MDR1 [5]): 1; remaining at 3 h [7]: 92%; Papp A→B at 2 h, 10 µM (MDR1 [8]): 0.17 ×10⁻⁶ cm/s
CCCCCn1cc(C(=O)N2CCC[C@H]2C(N)=O)c(=O)c2ccc(Sc3ccccc3)cc21	6.5	230	1490	–
O=C(NN1CCCCC1)c1cn(-c2ccc(Cl)cc2)c2cc(F)ccc2c1=O	–	> 10000	> 10000	–
CCCCn1cc(C(=O)N[C@@H]2C(C)(C)C3CC[C@]2(C)C3)c(=O)c2ccc(Sc3ccccc3)cc21	31	0.1	4.7	–
CCCCCn1cc(C(=O)NOC)c(=O)c2ccc(Sc3ccccc3)cc21	1.4	340	490	–
Cn1cc(C(=O)N[C@@H]2C(C)(C)C3CC[C@]2(C)C3)c(=O)c2ccc(Sc3ccccc3)cc21	117	16	1870	–
O=C(NN1CCCCC1)c1cn(-c2ccc(F)cc2)c2cc(Sc3ccccc3)ccc2c1=O	–	> 10000	> 10000	–
